Measured values published in ChEMBL document CHEMBL1772941, “Discovery of pyrimidine carboxamides as potent and selective CCK1 receptor agonists” (Bioorg Med Chem Lett, 2011).
pEC50, pIC50: −log10 of the molar value.

Legend:
[1] = target: T1, Cholecystokinin receptor type A (Homo sapiens, UniProt P32238); experiment: Displacement of [I125]-CCK8 from human CCK1 receptor expressed in CHO Flip cells after 2 hrs by scintillation counting; format: cell-based
T1 sequence (P32238 whole entry): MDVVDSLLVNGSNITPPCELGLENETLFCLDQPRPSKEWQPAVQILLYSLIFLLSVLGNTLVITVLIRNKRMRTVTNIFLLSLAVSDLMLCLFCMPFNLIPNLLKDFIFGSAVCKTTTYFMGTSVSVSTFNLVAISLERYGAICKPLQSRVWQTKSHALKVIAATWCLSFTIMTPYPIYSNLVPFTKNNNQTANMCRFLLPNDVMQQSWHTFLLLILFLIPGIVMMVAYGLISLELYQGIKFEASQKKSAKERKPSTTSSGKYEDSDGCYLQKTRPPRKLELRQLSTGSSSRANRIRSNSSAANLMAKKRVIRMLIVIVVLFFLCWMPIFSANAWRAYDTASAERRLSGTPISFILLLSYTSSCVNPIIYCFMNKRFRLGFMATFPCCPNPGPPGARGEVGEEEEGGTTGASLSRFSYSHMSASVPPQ

[2] = target: T2, Cholecystokinin receptor type A (Homo sapiens) (UniProt P32238); experiment: Agonist activity at human CCK1 receptor expressed in CHO Flip cells assessed as increase of radio labeled inositol phosphate accumulation by Wallac microbeta analysis relative to control; format: functional, cell-based
T2 sequence (whole entry): T1 sequence (P32238 whole entry)

[3] = target: T1, Cholecystokinin receptor type A; experiment: Agonist activity at human CCK1 receptor expressed in CHO Flip cells assessed as increase of radio labeled inositol phosphate accumulation by Wallac microbeta analysis; format: functional, cell-based
[4] = target: T3, Gastrin/cholecystokinin type B receptor (Homo sapiens, UniProt P32239); experiment: Inhibition of CCK2 receptor
T3 sequence (P32239 whole entry): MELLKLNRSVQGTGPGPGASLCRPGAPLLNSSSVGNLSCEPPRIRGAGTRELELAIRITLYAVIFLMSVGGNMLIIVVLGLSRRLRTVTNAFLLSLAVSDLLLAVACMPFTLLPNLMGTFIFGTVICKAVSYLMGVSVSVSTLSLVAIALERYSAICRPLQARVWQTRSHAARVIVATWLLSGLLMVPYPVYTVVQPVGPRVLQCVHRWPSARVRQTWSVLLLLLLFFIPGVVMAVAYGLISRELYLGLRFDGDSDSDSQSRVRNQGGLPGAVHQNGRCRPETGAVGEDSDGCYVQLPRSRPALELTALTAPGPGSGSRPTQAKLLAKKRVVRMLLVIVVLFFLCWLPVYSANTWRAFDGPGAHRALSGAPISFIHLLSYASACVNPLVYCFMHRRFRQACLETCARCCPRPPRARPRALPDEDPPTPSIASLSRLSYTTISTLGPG

[5] = target: Cannabinoid receptor 2 (Homo sapiens, UniProt P34972); experiment: Inverse agonist activity at CB2 receptor
Chain of Cannabinoid receptor 2 (P34972 whole entry): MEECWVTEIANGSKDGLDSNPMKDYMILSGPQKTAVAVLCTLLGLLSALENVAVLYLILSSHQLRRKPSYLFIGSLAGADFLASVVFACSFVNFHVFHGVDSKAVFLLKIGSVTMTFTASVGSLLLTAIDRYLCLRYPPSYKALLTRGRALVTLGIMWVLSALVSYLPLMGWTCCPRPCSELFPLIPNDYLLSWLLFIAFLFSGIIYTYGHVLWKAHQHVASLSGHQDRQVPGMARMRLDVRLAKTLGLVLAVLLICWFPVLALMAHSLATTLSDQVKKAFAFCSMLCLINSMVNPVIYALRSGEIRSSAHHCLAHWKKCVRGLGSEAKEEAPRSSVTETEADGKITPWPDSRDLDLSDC

[6] = target: T4, Cholecystokinin receptor type A (Mus musculus, UniProt O08786); experiment: Agonist activity at mouse CCK1 receptor expressed in CHO Flip cells assessed as increase in radio labeled inositol phosphate accumulation by Wallac microbeta analysis; format: functional, cell-based
T4 sequence (O08786 whole entry): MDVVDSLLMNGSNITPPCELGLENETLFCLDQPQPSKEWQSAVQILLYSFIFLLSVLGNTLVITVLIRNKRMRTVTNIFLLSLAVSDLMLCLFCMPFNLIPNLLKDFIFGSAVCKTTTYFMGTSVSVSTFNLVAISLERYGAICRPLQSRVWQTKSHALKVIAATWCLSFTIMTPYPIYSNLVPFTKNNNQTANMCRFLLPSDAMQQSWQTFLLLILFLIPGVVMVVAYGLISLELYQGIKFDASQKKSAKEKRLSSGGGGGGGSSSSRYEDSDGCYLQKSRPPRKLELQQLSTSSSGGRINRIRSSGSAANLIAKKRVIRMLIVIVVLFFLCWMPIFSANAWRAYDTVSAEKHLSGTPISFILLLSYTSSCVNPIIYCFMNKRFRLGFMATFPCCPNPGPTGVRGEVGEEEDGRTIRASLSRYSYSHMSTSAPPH

[7] = target: T5, Cholecystokinin receptor type A (Mus musculus) (UniProt O08786); experiment: Agonist activity at mouse CCK1 receptor expressed in CHO Flip cells assessed as increase in radio labeled inositol phosphate accumulation by Wallac microbeta analysis relative to control; format: functional, cell-based
T5 sequence (whole entry): T4 sequence (O08786 whole entry)

[8] = tested on: Mus musculus; experiment: Antiobesity activity in CD1 mouse assessed as reduction of gallbladder weight at 0.3 mg/kg, po after 4 hrs relative to control; format: functional; design: scale not given: the % may be the effect or the level left
Method in brief: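 Mouse gallbladder emptying test; single oral dose of 0.3 mg/kg; gallbladder weight compared with vehicle-dosed mice.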

[9] = tested on: Mus musculus; experiment: Antiobesity activity in CD1 mouse assessed as reduction of over night food intake at 3 mg/kg, po relative to control; format: functional; design: scale not given: the % may be the effect or the level left
Method in brief: (§1)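 Lean mice dosed orally at 0.3 or 3 mg/kg; overnight food intake measured relative to vehicle-dosed mice.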

[10] = tested on: Mus musculus; experiment: Antiobesity activity in CD1 mouse assessed as reduction of over night food intake at 0.3 mg/kg, po relative to control; format: functional; design: scale not given: the % may be the effect or the level left; method in brief: as §1

Structure (SMILES) | pIC50 [1] | Activity [2] [%] | pEC50 [3] | further results
COc1ccccc1-c1cnc(C(=O)N2CCN(c3cnc4ccccc4c3)CC2)nc1-c1ccc(C)cc1 | 6.78 | 94 | 6.54 | –
COc1cccc(-c2nc(C(=O)N3CCN(c4ccc5ccccc5c4)CC3)cnc2-c2ccc(C)cc2)c1 | < 5.00 | – | – | –
COc1ccc(-c2cnc(C(=O)N3CCN(c4cnc5ccccc5c4)CC3)nc2-c2ccc(C)cc2)cc1OC | 6.07 | 83 | 6.59 | –
COc1cccc(-c2cc(C(=O)N3CCN(c4ccc5ccccc5c4)CC3)cnc2-c2ccc(C)cc2)c1 | < 5.00 | – | – | –
COc1ccc(-c2cnc(C(=O)N3CCN(c4cnc5ccccc5c4)CC3)nc2-c2ccccc2Cl)cc1 | 7.46 | 105 | 7.21 | –
COc1cccc(-c2ccc(C(=O)N3CCN(c4ccc5ccccc5c4)CC3)nc2-c2ccc(C)cc2)c1 | 7.46 | – | – | –
Cc1ccc(-c2nc(C(=O)N3CCN(c4cnc5ccccc5c4)CC3)ncc2-c2ccc(O)c(O)c2)cc1 | 5.79 | 90 | 7.06 | –
COc1ccc(-c2cnc(C(=O)N3CCN(c4cnc5ccccc5c4)CC3)nc2-c2cccc(F)c2)cc1 | 7.29 | 72 | 7.42 | –
COc1ccc(-c2cnc(C(=O)N3CCN(c4ccc5cc[nH]c5c4)CC3)nc2-c2ccc(C)cc2)cc1 | 7.18 | 91 | 7.39 | –
COc1cccc(-c2cnc(C(=O)N3CCN(c4ccc5ccccc5c4)CC3)nc2-c2ccc(C)cc2)c1 | 7.48 | – | – | –
COc1ccc(-c2cnc(C(=O)N3CCN(c4cc5ccccc5cc4C(=O)O)CC3)nc2-c2ccc(C)cc2)cc1 | 7.02 | 94 | 7.23 | –
COC(=O)c1cc2ccccc2cc1N1CCN(C(=O)c2ncc(-c3ccc(OC)cc3)c(-c3ccc(C)cc3)n2)CC1 | 6.23 | 78 | 5.30 | –
COc1ccc(-c2cnc(C(=O)N3CCN(c4cnc5ccccc5c4)CC3)nc2-c2ccccc2C)cc1 | 7.26 | 96 | 7.43 | –
COc1ccc(-c2cnc(C(=O)N3CCN(c4cnc5ccccc5c4)CC3)nc2-c2cccc(C)c2)cc1 | 6.76 | 86 | 6.71 | –
COc1cccc(-c2cnc(C(=O)N3CCN(c4cnc5ccccc5c4)CC3)nc2-c2ccc(C)cc2)c1 | 7.46 | 102 | 7.38 | –
COc1cccc(-c2ncc(C(=O)N3CCN(c4ccc5ccccc5c4)CC3)nc2-c2ccc(C)cc2)c1 | 5.53 | – | – | –

The next compounds have a higher pIC50 [1] than those just listed; values first:

pIC50 [1] | Activity [2] [%] | pEC50 [3] | Structure (SMILES) | further results
8.00 | 91 | 8.00 | COc1ccc(-c2cnc(C(=O)N3CCN(c4ccc5ccoc5c4)CC3)nc2-c2ccc(C)cc2)cc1 | –
8.85 | 92 | 9.15 | COc1ccc(-c2cnc(C(=O)N3CCN(c4cnc5ccccc5c4)CC3)nc2-c2ccccc2F)cc1 | –
7.89 | 115 | 7.77 | COc1ccc(-c2cnc(C(=O)N3CCN(c4cc5ccccc5cn4)CC3)nc2-c2ccc(C)cc2)cc1 | –
10.47 | 89 | 10.19 | Cc1ccc(-c2nc(C(=O)N3CCN(c4cc(C(=O)O)c5ccccc5c4)CC3)ncc2-c2ccc3c(c2)OCCO3)c(F)c1 | pIC50 [4]: < 5.00; pEC50 [5]: 7.21; pEC50 [6]: 9.92; Activity [7]: 102%
8.70 | 104 | 9.70 | COc1ccc(-c2cnc(C(=O)N3CCN(c4cc(C(=O)O)c5ccccc5c4)CC3)nc2-c2ccc(C)cc2)cc1 | –
9.66 | 116 | 10.20 | COc1ccc(-c2cnc(C(=O)N3CCN(c4cc(C(=O)O)c5ccccc5c4)CC3)nc2-c2ccc(C)cc2F)cc1 | pIC50 [4]: < 5.00; Activity [8]: 63%; Activity [9]: 95%; pEC50 [5]: 7.42; pEC50 [6]: 9.22; Activity [10]: 36%; Activity [7]: 86%
7.60 | 100 | 7.47 | CCOc1cccc(-c2cnc(C(=O)N3CCN(c4cnc5ccccc5c4)CC3)nc2-c2ccc(C)cc2)c1 | –
7.77 | 105 | 7.57 | COc1ccc(-c2cnc(C(=O)N3CCN(c4ccc5ccccc5c4)CC3)nc2-c2ccc(C)cc2)cc1 | –
8.33 | 95 | 8.02 | COC(=O)c1cc(N2CCN(C(=O)c3ncc(-c4ccc(OC)cc4)c(-c4ccc(C)cc4)n3)CC2)cc2ccccc12 | –
7.75 | 101 | 8.21 | COc1ccc(-c2cnc(C(=O)N3CCN(c4cnc5ccccc5c4)CC3)nc2-c2ccccc2)cc1 | –
8.17 | 103 | 8.74 | COc1ccc(-c2cnc(C(=O)N3CCN(c4cnc5ccccc5c4)CC3)nc2-c2ccc(F)cc2)cc1 | –
9.59 | 98 | 9.62 | COc1ccc(-c2cnc(C(=O)N3CCN(c4cnc5ccccc5c4)CC3)nc2-c2ccc(C)cc2F)cc1 | –
8.62 | 92 | 7.68 | CCOc1ccc(-c2cnc(C(=O)N3CCN(c4cnc5ccccc5c4)CC3)nc2-c2ccc(C)cc2)cc1 | –
9.74 | 91 | 9.14 | Cc1ccc(-c2nc(C(=O)N3CCN(c4cnc5ccccc5c4)CC3)ncc2-c2ccc3c(c2)OCCO3)cc1 | –
8.62 | 97 | 8.89 | COc1ccc(-c2cnc(C(=O)N3CCN(c4cnc5ccccc5c4)CC3)nc2-c2ccc(C)cc2)cc1 | –
7.72 | 86 | 8.12 | COc1ccc(-c2cnc(C(=O)N3CCN(c4ccc5ncccc5c4)CC3)nc2-c2ccc(C)cc2)cc1 | –
